In ChEMBL document CHEMBL1141158, “New 5-hydroxytryptamine(1A) receptor ligands containing a norbornene nucleus: synthesis and in vitro pharmacological evaluation” (J Med Chem, 2005) one finds Ki data, which are given here for 6 compounds.

In assay [1] the target is T1, Adrenergic receptor alpha-2 (Rattus norvegicus, UniProt P22086+P19328+P22909).
T1 sequence (P22086 whole entry): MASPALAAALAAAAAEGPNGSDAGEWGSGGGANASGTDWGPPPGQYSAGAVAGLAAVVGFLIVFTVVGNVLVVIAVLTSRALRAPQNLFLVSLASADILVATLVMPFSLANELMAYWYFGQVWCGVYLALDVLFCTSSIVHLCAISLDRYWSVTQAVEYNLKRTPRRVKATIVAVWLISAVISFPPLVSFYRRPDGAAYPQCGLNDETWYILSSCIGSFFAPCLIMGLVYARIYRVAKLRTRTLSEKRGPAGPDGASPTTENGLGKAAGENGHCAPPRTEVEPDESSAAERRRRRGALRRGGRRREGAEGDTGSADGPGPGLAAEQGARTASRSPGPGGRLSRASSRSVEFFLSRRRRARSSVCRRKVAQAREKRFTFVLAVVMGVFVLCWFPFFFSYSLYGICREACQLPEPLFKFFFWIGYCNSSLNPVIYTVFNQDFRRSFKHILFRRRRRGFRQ
T1 sequence (P19328 whole entry): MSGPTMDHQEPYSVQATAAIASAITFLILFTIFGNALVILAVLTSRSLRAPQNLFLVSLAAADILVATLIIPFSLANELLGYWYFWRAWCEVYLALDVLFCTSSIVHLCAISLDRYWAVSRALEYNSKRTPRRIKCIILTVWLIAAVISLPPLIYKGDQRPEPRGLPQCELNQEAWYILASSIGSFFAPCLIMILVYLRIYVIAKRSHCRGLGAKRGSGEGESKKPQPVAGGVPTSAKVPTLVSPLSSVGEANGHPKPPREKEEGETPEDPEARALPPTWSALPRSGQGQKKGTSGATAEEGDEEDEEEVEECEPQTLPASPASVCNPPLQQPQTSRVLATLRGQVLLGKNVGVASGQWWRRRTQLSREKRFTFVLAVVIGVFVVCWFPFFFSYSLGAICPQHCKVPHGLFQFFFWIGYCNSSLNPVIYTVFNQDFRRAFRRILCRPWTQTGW
T1 sequence (P22909 whole entry): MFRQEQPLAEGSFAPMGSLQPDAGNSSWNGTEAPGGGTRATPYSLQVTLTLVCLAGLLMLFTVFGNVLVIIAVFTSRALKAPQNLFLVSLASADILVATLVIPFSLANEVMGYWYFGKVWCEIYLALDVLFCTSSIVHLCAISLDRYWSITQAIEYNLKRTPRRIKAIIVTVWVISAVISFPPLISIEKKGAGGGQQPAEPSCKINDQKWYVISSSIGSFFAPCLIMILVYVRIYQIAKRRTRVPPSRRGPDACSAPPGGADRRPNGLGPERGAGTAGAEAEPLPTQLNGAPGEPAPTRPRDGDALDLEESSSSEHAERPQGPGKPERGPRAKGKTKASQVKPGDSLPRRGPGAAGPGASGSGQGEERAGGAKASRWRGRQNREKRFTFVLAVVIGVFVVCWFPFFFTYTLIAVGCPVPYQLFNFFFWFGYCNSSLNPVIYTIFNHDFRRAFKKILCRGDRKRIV
In words: Inhibition of [3H]yohimbine binding to Adrenergic receptor alpha 2 receptor from rat brain cortex. In outline:
(§1)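 Brain cortex homogenized in 5 mM Tris-HCl/5 mM EDTA, washed three times at 50 000g, resuspended in 50 mM Tris-HCl/0.5 mM EDTA pH 7.5; 10 mg fresh tissue per tube. [3H]yohimbine 1 nM final, 30 min at 25 °C, GF/B filtration, scintillation counting. Six concentrations in triplicate; IC50 converted to Ki (Cheng–Prusoff).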

For assay [2], the target named is T2, 5-hydroxytryptamine receptor 1A (Rattus norvegicus, UniProt P19327).
T2 sequence (P19327 whole entry): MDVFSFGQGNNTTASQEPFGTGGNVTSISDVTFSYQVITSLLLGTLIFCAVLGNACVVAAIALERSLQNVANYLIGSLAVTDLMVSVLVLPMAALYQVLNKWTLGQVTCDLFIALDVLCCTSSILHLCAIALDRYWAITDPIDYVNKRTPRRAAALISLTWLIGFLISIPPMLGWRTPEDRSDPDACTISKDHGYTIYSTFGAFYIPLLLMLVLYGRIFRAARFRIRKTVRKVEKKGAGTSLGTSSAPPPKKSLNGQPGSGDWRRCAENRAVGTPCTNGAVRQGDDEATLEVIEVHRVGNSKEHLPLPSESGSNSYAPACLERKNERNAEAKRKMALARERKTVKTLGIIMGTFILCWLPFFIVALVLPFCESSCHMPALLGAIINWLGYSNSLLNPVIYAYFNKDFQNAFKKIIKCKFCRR
In words: Inhibition of [3H]8-OH-DPAT binding to Serotonin 5-HT1A receptor from rat brain cortex.

Assay [3] concerns the target T1, Adrenergic receptor alpha-2. The assay can be described thus: Inhibition of [3H]yohimbine binding to Adrenergic alpha 2 receptor from rat brain cortex. In a few lines: as §1

The Ki is a dissociation constant, usually derived from enzyme kinetics or from competition with a known ligand. Low readings indicate a stronger hold on the target, high ones a looser hold on the target. Take `COc1ccccc1N1CCN(CCCON2C(=O)C3C4C=CC(C4)C3C2=O)CC1` (stereo unspecified): the values for the Ki in assay [1] and in assay [2] were 3650 nM and 0.021 nM, respectively.
For `O=C1C2C3C=CC(C3)C2C(=O)N1OCCCN1CCN(c2cccc(Cl)c2)CC1` (stereo unspecified) the same measures were 1710 nM and 3.36 nM.
In the same order, the values of `O=C1C2C3C=CC(C3)C2C(=O)N1OCCCN1CCN(c2cccc(C(F)(F)F)c2)CC1` (stereo unspecified) are 4680 nM and 5.13 nM.
For `O=C1C2C3C=CC(C3)C2C(=O)N1OCCCN1CCN(c2ccccc2Cl)CC1` (stereo unspecified) the same measures were 3140 nM and 4.13 nM.
Turning to `O=C1C2C3C=CC(C3)C2C(=O)N1OCCN1CCN(c2cccc(C(F)(F)F)c2)CC1` (stereo unspecified), the inhibitory constant (Ki) in assay [1] was more than 10000 nM; in assay [2], 2.14 nM.
For the compound `O=C1C2C3C=CC(C3)C2C(=O)N1OCCN1CCN(c2ccccc2Cl)CC1` (stereo unspecified), in assay [3], the Ki is given as 691 nM.
